Results collected from several papers.
Protocols differ between the studies behind these lines.
Target: Carbonic anhydrase 2 (CA2, Homo sapiens, UniProt P00918)
Effect on: enzyme activity
Action: inhibitor

For `Cc1cccc(CC(=O)Nc2nnc(S(N)(=O)=O)s2)c1`, the Ki was 36.8 nM (stopped-flow).
`CN(C)CCC(c1ccccc1)c1ccccn1` (stereo not drawn) gave an IC50 of 22200 nM (absorbance; pH 7.4).
`NS(=O)(=O)c1nnc(NC(=O)CCC2CCCCO2)s1` (stereo not drawn) gave a Ki of 0.84 nM (stopped-flow).
The IC50 of `Cc1cncc(CN2CCC(=C3c4ccc(Cl)cc4CCc4cccnc43)CC2)c1` is reported as 14600 nM (absorbance; pH 7.4).
With `COc1ccc(NC(=S)N/N=C/c2ccc(N3CCC(O)CC3)cc2)cc1` the IC50 was 579 nM (absorbance).
`O=c1[nH]c(=O)n([C@H]2C[C@H](O)[C@@H](CO)O2)cc1/C=C/Br` has an IC50 of 11800 nM (absorbance; pH 7.4).
For `OC1CCN(c2ccc(/C=N/NC(=S)Nc3ccccc3)cc2)CC1`, the IC50 was 507 nM (absorbance).
The IC50 of `CC[C@H]1OC(=O)[C@H](C)[C@@H](O[C@H]2C[C@@](C)(OC)[C@@H](O)[C@H](C)O2)[C@H](C)[C@@H](O[C@@H]2O[C@H](C)C[C@H](N(C)C)[C@H]2O)[C@](C)(O)C[C@@H](C)CN(C)[C@H](C)[C@@H](O)[C@]1(C)O` is reported as 13000 nM (absorbance; pH 7.4).
`Cc1ccc(CNC(=S)N/N=C/c2ccc(N3CCC(O)CC3)cc2)cc1` gave an IC50 of 698 nM (absorbance).
`NS(=O)(=O)c1nnc(NC(=O)CCc2ccc(F)cc2)s1` gave a Ki of 3.6 nM (stopped-flow).
With `OC1CCN(c2ccc(/C=N/NC(=S)Nc3ccc(Br)cc3)cc2)CC1` the IC50 was 332 nM (absorbance).
With `Cc1ccccc1C(=O)Nc1nnc(S(N)(=O)=O)s1` the Ki was 25.6 nM (stopped-flow).
The IC50 of `OC(Cn1cncn1)(Cn1cncn1)c1ccc(F)cc1F` is reported as 12500 nM (absorbance; pH 7.4).
`NCCCC(=O)Nc1nnc(S(N)(=O)=O)s1` gave a Ki of 65.7 nM (stopped-flow).
With `COc1ccc2oc(=O)c(-c3csc(Nc4ccc(C(=O)O)cc4)n3)cc2c1` the IC50 was 4610 nM (absorbance).
